According to ChEMBL document CHEMBL1833921, “Synthesis and biological evaluation of phenstatin metabolites” (Bioorg Med Chem, 2011):

Assays:
[1] = Cell cycle arrest in mouse DA1-3b cells assessed as accumulation at G2/M phase after 24 hrs using propidium iodide staining by cytofluorometry; assay type: functional, cell-based
In short: (§1)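 DA1-3b murine leukemia cells were exposed to the compound for 24 h. They were then stained in a solution containing propidium iodide (50 µg/mL) and RNase A (0.5 mg/mL) and analysed on a FACScan cytofluorometer. The percentage of cells in each cell-cycle phase was reported, with several compound concentrations tested.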

[2] = Cell cycle arrest in mouse DA1-3b cells assessed as accumulation at G2/M phase at 10^-6 M after 24 hrs using propidium iodide staining by cytofluorometry (reference value: 18.0 %); assay type: functional, cell-based; in short: as §1
[3] = Cell cycle arrest in mouse DA1-3b cells assessed as accumulation at S phase at 10^-6 M after 24 hrs using propidium iodide staining by cytofluorometry (reference value: 28.0 %); assay type: functional, cell-based; in short: as §1
[4] = Cell cycle arrest in mouse DA1-3b cells assessed as accumulation at G1 phase at 10^-6 M after 24 hrs using propidium iodide staining by cytofluorometry (reference value: 52.2 %); assay type: functional, cell-based; in short: as §1
[5] = Cell cycle arrest in mouse DA1-3b cells assessed as accumulation at sub-G1 phase at 10^-6 M after 24 hrs using propidium iodide staining by cytofluorometry (reference value: 0.7 %); assay type: functional, cell-based; in short: as §1
[6] = Cell cycle arrest in mouse DA1-3b cells assessed as accumulation at G2/M phase at 10^-5 M after 24 hrs using propidium iodide staining by cytofluorometry (reference value: 18.0 %); assay type: functional, cell-based; in short: as §1
[7] = Cell cycle arrest in mouse DA1-3b cells assessed as accumulation at S phase at 10^-5 M after 24 hrs using propidium iodide staining by cytofluorometry (reference value: 28.0 %); assay type: functional, cell-based; in short: as §1
[8] = Cell cycle arrest in mouse DA1-3b cells assessed as accumulation at G1 phase at 10^-5 M after 24 hrs using propidium iodide staining by cytofluorometry (reference value: 52.2 %); assay type: functional, cell-based; in short: as §1
[9] = Cell cycle arrest in mouse DA1-3b cells assessed as accumulation at sub-G1 phase at 10^-5 M after 24 hrs using propidium iodide staining by cytofluorometry (reference value: 0.7 %); assay type: functional, cell-based; in short: as §1
[10] = Cell cycle arrest in mouse DA1-3b cells assessed as accumulation at G2/M phase at 10^-4 M after 24 hrs using propidium iodide staining by cytofluorometry (reference value: 18.0 %); assay type: functional, cell-based; in short: as §1
[11] = Cell cycle arrest in mouse DA1-3b cells assessed as accumulation at S phase at 10^-4 M after 24 hrs using propidium iodide staining by cytofluorometry (reference value: 28.0 %); assay type: functional, cell-based; in short: as §1
[12] = Cell cycle arrest in mouse DA1-3b cells assessed as accumulation at G1 phase at 10^-4 M after 24 hrs using propidium iodide staining by cytofluorometry (reference value: 52.2 %); assay type: functional, cell-based; in short: as §1
[13] = Cell cycle arrest in mouse DA1-3b cells assessed as accumulation at sub-G1 phase at 10^-4 M after 24 hrs using propidium iodide staining by cytofluorometry (reference value: 0.7 %); assay type: functional, cell-based; in short: as §1
[14] = system: HT-29; assay: Cytotoxicity against human HT29 cells after 48 hrs by sulforhodamine B assay; assay type: functional; details: HT-29, 48 h
[15] = system: A549; assay: Cytotoxicity against human A549 cells after 48 hrs by sulforhodamine B assay; assay type: functional; details: A549, 48 h
[16] = system: HL-60; assay: Cytotoxicity against human HL60 cells after 48 hrs by sulforhodamine B assay; assay type: functional; details: HL-60, 48 h
[17] = system: MDA-MB-468; assay: Cytotoxicity against human MDA-MB-468 cells after 48 hrs by sulforhodamine B assay; assay type: functional; details: MDA-MB-468, 48 h
[18] = system: Hs-578T; assay: Cytotoxicity against human HS578T cells after 48 hrs by sulforhodamine B assay; assay type: functional
[19] = system: MDA-MB-231; assay: Cytotoxicity against human MDA-MB-231/ATCC cells after 48 hrs by sulforhodamine B assay; assay type: functional; details: MDA-MB-231, 48 h
[20] = system: MCF7; assay: Cytotoxicity against human MCF7 cells after 48 hrs by sulforhodamine B assay; assay type: functional; details: MCF7, 48 h
[21] = system: SF-539; assay: Cytotoxicity against human SF539 cells after 48 hrs by sulforhodamine B assay; assay type: functional; details: SF-539, 48 h
[22] = system: SF-295; assay: Cytotoxicity against human SF295 cells after 48 hrs by sulforhodamine B assay; assay type: functional; details: SF-295, 48 h
[23] = system: SF-268; assay: Cytotoxicity against human SF268 cells after 48 hrs by sulforhodamine B assay; assay type: functional; details: SF-268, 48 h
[24] = system: DU-145; assay: Cytotoxicity against human DU145 cells after 48 hrs by sulforhodamine B assay; assay type: functional; details: DU-145, 48 h
[25] = system: UO-31; assay: Cytotoxicity against human UO31 cells after 48 hrs by sulforhodamine B assay; assay type: functional; details: UO-31, 48 h
[26] = system: SN12C; assay: Cytotoxicity against human SN12C cells after 48 hrs by sulforhodamine B assay; assay type: functional
[27] = system: RXF 393; assay: Cytotoxicity against human RXF393 cells after 48 hrs by sulforhodamine B assay; assay type: functional; details: RXF 393, 48 h
[28] = system: CAKI-1; assay: Cytotoxicity against human Caki1 cells after 48 hrs by sulforhodamine B assay; assay type: functional; details: CAKI-1, 48 h
[29] = system: A498; assay: Cytotoxicity against human A498 cells after 48 hrs by sulforhodamine B assay; assay type: functional; details: A498, 48 h
[30] = system: SK-OV-3; assay: Cytotoxicity against human SKOV3 cells after 48 hrs by sulforhodamine B assay; assay type: functional; details: SK-OV-3, 48 h
[31] = system: NCI/ADR-RES; assay: Cytotoxicity against human NCI/ADR-RES cells after 48 hrs by sulforhodamine B assay; assay type: functional
[32] = system: OVCAR-5; assay: Cytotoxicity against human OVCAR5 cells after 48 hrs by sulforhodamine B assay; assay type: functional; details: OVCAR-5, 48 h
[33] = system: OVCAR-4; assay: Cytotoxicity against human OVCAR4 cells after 48 hrs by sulforhodamine B assay; assay type: functional; details: OVCAR-4, 48 h
[34] = system: OVCAR-3; assay: Cytotoxicity against human OVCAR3 cells after 48 hrs by sulforhodamine B assay; assay type: functional; details: OVCAR-3, 48 h
[35] = system: UACC-62; assay: Cytotoxicity against human UACC62 cells after 48 hrs by sulforhodamine B assay; assay type: functional; details: UACC-62, 48 h
[36] = system: SK-MEL-28; assay: Cytotoxicity against human SK-MEL-28 cells after 48 hrs by sulforhodamine B assay; assay type: functional; details: SK-MEL-28, 48 h
[37] = system: SK-MEL-2; assay: Cytotoxicity against human SK-MEL-2 cells after 48 hrs by sulforhodamine B assay; assay type: functional; details: SK-MEL-2, 48 h
[38] = system: MDA-MB-435; assay: Cytotoxicity against human MDA-MB-435 cells after 48 hrs by sulforhodamine B assay; assay type: functional; details: MDA-MB-435, 48 h
[39] = system: M14; assay: Cytotoxicity against human M14 cells after 48 hrs by sulforhodamine B assay; assay type: functional; details: M14, 48 h
[40] = system: KM12; assay: Cytotoxicity against human KM12 cells after 48 hrs by sulforhodamine B assay; assay type: functional; details: KM12, 48 h
[41] = system: HCT-15; assay: Cytotoxicity against human HCT15 cells after 48 hrs by sulforhodamine B assay; assay type: functional; details: HCT-15, 48 h
[42] = system: HCT-116; assay: Cytotoxicity against human HCT116 cells after 48 hrs by sulforhodamine B assay; assay type: functional; details: HCT-116, 48 h
[43] = system: HCC 2998; assay: Cytotoxicity against human HCC2998 cells after 48 hrs by sulforhodamine B assay; assay type: functional; details: HCC 2998, 48 h
[44] = system: NCI-H522; assay: Cytotoxicity against human NCI-H522 cells after 48 hrs by sulforhodamine B assay; assay type: functional; details: NCI-H522, 48 h
[45] = system: COLO 205; assay: Cytotoxicity against human COLO205 cells after 48 hrs by sulforhodamine B assay; assay type: functional; details: COLO 205, 48 h
[46] = system: NCI-H460; assay: Cytotoxicity against human NCI-H460 cells after 48 hrs by sulforhodamine B assay; assay type: functional; details: NCI-H460, 48 h
[47] = system: EKVX; assay: Cytotoxicity against human EKVX cells after 48 hrs by sulforhodamine B assay; assay type: functional
[48] = system: NCI-H322M; assay: Cytotoxicity against human NCI-H322M cells after 48 hrs by sulforhodamine B assay; assay type: functional
[49] = system: A549; assay: Cytotoxicity against human A549/ATCC cells after 48 hrs by sulforhodamine B assay; assay type: functional; details: A549, 48 h
[50] = system: K562; assay: Cytotoxicity against human K562 cells after 48 hrs by sulforhodamine B assay; assay type: functional; details: K562, 48 h
[51] = system: CCRF-CEM; assay: Cytotoxicity against human CCRF-CEM cells after 48 hrs by sulforhodamine B assay; assay type: functional
[52] = Inhibition of bovine brain tubulin polymerization after 30 mins by turbidimetry analysis; parameters: species or system Bos taurus
In short: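 Lyophilized bovine brain tubulin (97%) reconstituted to 5 mg/mL in 80 mM PIPES pH 6.9, 2 mM MgCl₂, 0.5 mM EGTA, 1.0 mM GTP and 5% glycerol. Compound in DMSO was added to this solution in a quartz cuvette at 0 °C. Assembly was followed as the rise in absorbance at 340 nm at 37 °C. IC₅₀ is the molar concentration halving the extent of assembly after 30 min.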

Q: Which Activity [1] does the source give for COc1ccc(C(=O)c2cc(OC)c(OC)c(OC)c2)c(OC)c1O here?
A: Dose-dependent effect

Q: And the Activity [2]?
A: 47.2%

Q: And the Activity [3]?
A: 13.1%

Q: What about the Activity [4] of the same compound?
A: 21.5%

Q: What about the Activity [5] of the same compound?
A: 17.5%

Q: What about the Activity [6] of the same compound?
A: 32.9%

Q: And the Activity [7]?
A: 11.8%

Q: What about the Activity [8] of the same compound?
A: 24.7%

Q: What about the Activity [9] of the same compound?
A: 30%

Q: And the Activity [10]?
A: 25.3%

Q: What about the Activity [11] of the same compound?
A: 11.6%

Q: And the Activity [12]?
A: 26.1%

Q: What about the Activity [13] of the same compound?
A: 36.5%

Q: And the GI50 [14]?
A: 3460 nM

Q: And the GI50 [15]?
A: 41.3 nM

Q: What about the GI50 [16] of the same compound?
A: 23.5 nM

Q: What about the GI50 [17] of the same compound?
A: 249 nM

Q: And the GI50 [18]?
A: < 10 nM

Q: What about the GI50 [19] of the same compound?
A: 24.6 nM

Q: And the GI50 [20]?
A: 26.4 nM

Q: And the GI50 [21]?
A: 15.1 nM

Q: What about the GI50 [22] of the same compound?
A: 19.9 nM

Q: And the GI50 [23]?
A: 21.1 nM

Q: And the GI50 [24]?
A: 20.9 nM

Q: What about the GI50 [25] of the same compound?
A: 48.9 nM

Q: And the GI50 [26]?
A: 46.9 nM

Q: What about the GI50 [27] of the same compound?
A: 15.9 nM

Q: What about the GI50 [28] of the same compound?
A: 120 nM

Q: And the GI50 [29]?
A: 2720 nM

Q: What about the GI50 [30] of the same compound?
A: 89.6 nM

Q: What about the GI50 [31] of the same compound?
A: < 10 nM

Q: What about the GI50 [32] of the same compound?
A: 651 nM

Q: What about the GI50 [33] of the same compound?
A: 73 nM

Q: What about the GI50 [34] of the same compound?
A: 22.2 nM

Q: And the GI50 [35]?
A: 27.3 nM

Q: And the GI50 [36]?
A: 9460 nM

Q: What about the GI50 [37] of the same compound?
A: 26.6 nM

Q: What about the GI50 [38] of the same compound?
A: < 10 nM

Q: What about the GI50 [39] of the same compound?
A: < 10 nM

Q: What about the GI50 [40] of the same compound?
A: < 10 nM

Q: What about the GI50 [41] of the same compound?
A: 10.6 nM

Q: And the GI50 [42]?
A: 32 nM

Q: What about the GI50 [43] of the same compound?
A: 211 nM

Q: What about the GI50 [44] of the same compound?
A: < 10 nM

Q: What about the GI50 [45] of the same compound?
A: 6200 nM

Q: What about the GI50 [46] of the same compound?
A: 50.7 nM

Q: And the GI50 [47]?
A: 611 nM

Q: And the GI50 [48]?
A: < 10 nM

Q: And the GI50 [49]?
A: 41.3 nM

Q: What about the GI50 [50] of the same compound?
A: < 10 nM

Q: And the GI50 [51]?
A: 28.8 nM

Q: And the IC50 [52]?
A: 3200 nM
